Experimental findings from PubChem BioAssay are described below.

Activity calls are given as the source filed them.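 How the source made its calls, unless noted: active means viability at or below 30% in both replicate assays; inconclusive means viability at or below 30% in just one of the two assays; inactive means the rest.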

A short description of test [1]: HUVEC growth inhibition – cell-based, human, primary screen (AID 575).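 Further: 100% = median of untreated cell wells with 0.1% DMSO on each plate.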 The settings on record: HUVEC proliferation, CellTiter-Glo luminescence, 72 h; at 10 µM; stronger effect = lower value. The method in brief: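 Timing: 72 h treatment at 37 °C; material: HUVEC primary cells; technique: CellTiter-Glo luminescence measuring cellular ATP; controls: vehicle and MePR control wells; measure: percent of median DMSO-control luminescence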
A general note: ATP-based viability assays read luminescence as a measure of living cells.

A short description of test [2]: H69AR cell proliferation blockers – human, duplicate replicates, primary screen (AID 580;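 active means viability at or under a set limit in both replicates, limit being median viability minus 3 SD, cut at about 48% in these data, passing the limit was not always enough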;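 further: 100% = mean luminescence of untreated wells and 0% = no signal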). The settings on record: H69AR lung tumor cells viability, ATP luminescence, 72 h; at 10 µM; stronger effect = lower value.
Test [3] is described as follows: MRP1 drug-resistance reversers in H69AR cells – cell-based, doxorubicin co-treatment, pilot screen (AID 601;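 active means viability loss from added drug above about 55%, and viability with drug at most 40%, in both replicates, limit read from the data, passing the limit was not always enough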). The settings on record: CellTiter-Glo, 72 h, at 10 µM; for differential viability (reversal): stronger effect = higher value.
Test [4] can be described thus: yeast transport mutant growth inhibition pilot in 384-well plates, post-Golgi transport modulator project (AID 636; in the data active means inhibition above about 31%). The settings on record: absorbance 615 nm, about 18 h, stronger effect = higher value.
A short description of test [5]: growth suppression of yeast trafficking mutant, preliminary HTS, modulators of trafficking downstream of Golgi apparatus project, 1536-format plate, OD 615 nm (AID 637; in the data active means inhibition above about 30%). As to conditions: yeast transport mutant growth, absorbance 615 nm, 18 h; stronger effect = higher value.
Where [6] appears, read: H69AR cells + 2 uM doxorubicin, measured here: viability with 2 uM doxorubicin, stronger effect = lower value.
Where [7] appears, read: H69AR cells, compound alone cytotoxicity.

Consider `CCCCC(CC)Cn1c2nc3ccccc3nc2c2c(=N)oc(C)nc21` (stereo not drawn), for which the viability (usually a read-out of living cells in per cent, often relative to untreated cells) in test [1] was 3.36% (active); in test [2], 1.91% (active); in test [3] (setting [6]), 2.24%; in test [3] (setting [7]), 1.91%. In test [3] (H69AR cells + 2 uM doxorubicin), the differential viability (reversal) was -0.33% (inactive). For the same compound, the figures for the inhibition in test [4] and in test [5] were -2.63% (inactive) and 1.59% (inactive), respectively.
`COc1cccc(C(=O)CSc2nnc(COc3cccc4cccnc34)o2)c1`: the viability in test [1] is 90.3% (inactive); in test [2], 81% (inactive); in test [3] (setting [6]), 83.7%; in test [3] (setting [7]), 81%. Further, the differential viability (reversal) in test [3] (H69AR cells + 2 uM doxorubicin) was -2.74% (inactive). For the same compound, the values for the inhibition in test [4] and in test [5] were 4.87% (inactive) and -7.94% (inactive), respectively.
Consider `CCOc1ccc(C2/C(=C(/O)c3ccccc3)C(=O)C(=O)N2CCCN(C)C)cc1OC` (stereo not drawn), for which the viability is 111% (inactive) in test [1], 100% (inactive) in test [2], 92.9% in test [3] (setting [6]) and 100% in test [3] (setting [7]). Besides, the differential viability (reversal) in test [3] (H69AR cells + 2 uM doxorubicin) is 7.23% (inactive). Also, the inhibition (in general, the relative decrease from the control value, in per cent) in test [4] was -2.63% (inactive); in test [5] it was 6.19% (inactive).
Consider `CCOC(=O)C1CCCN(C(=O)c2cccs2)C1` (stereo not drawn), for which the viability in test [1] was 96.7% (inactive); in test [2], 98.3% (inactive); in test [3] (setting [6]) it was 82.9%; in test [3] (setting [7]), 98.3%. Besides, in test [3] (H69AR cells + 2 uM doxorubicin), the differential viability (reversal) is 15.4% (inactive). Further, the inhibition is -6.18% (inactive) in test [4] and 0.48% (inactive) in test [5].
`COC(=O)Cn1cc(C(=O)c2cccs2)c2ccccc21`: the viability was 103% (inactive) in test [1], 96.4% (inactive) in test [2], 86.9% in test [3] (setting [6]) and 96.4% in test [3] (setting [7]). Moreover, the differential viability (reversal) in test [3] (H69AR cells + 2 uM doxorubicin) was 9.54% (inactive). Further, the inhibition is -2.34% (inactive) in test [4] and 1.43% (inactive) in test [5].
Turning to `CCOC(=O)Cc1csc(NC(=O)CSc2nnc(C)n2C)n1`, the viability is 108% (inactive) in test [1], 95.2% (inactive) in test [2], 89.4% in test [3] (setting [6]) and 95.2% in test [3] (setting [7]). Also, the differential viability (reversal) in test [3] (H69AR cells + 2 uM doxorubicin) was 5.79% (inactive). Besides, the results for the inhibition in test [4] and in test [5] were 6.27% (inactive) and -5.4% (inactive), respectively.
In the case of `Cc1cc(C(F)(F)F)nc(SCC(=O)NC2=NC(=O)C(C)S2)n1` (stereo not drawn), the viability in test [1] was 96% (inactive); in test [2] it was 100% (inactive); in test [3] (setting [6]), 83.6%; in test [3] (setting [7]) it was 100%. In addition, the differential viability (reversal) in test [3] (H69AR cells + 2 uM doxorubicin) was 16.8% (inactive). Besides, the inhibition was -2.27% (inactive) in test [4] and -7.3% (inactive) in test [5].
Turning to `CN(C)S(=O)(=O)c1cccc(C(=O)Nc2cccnc2)c1`, the viability in test [1] is 83.9% (inactive); in test [2] it was 89.5% (inactive); in test [3] (setting [6]), 82%; in test [3] (setting [7]), 89.5%. Further, the differential viability (reversal) in test [3] (H69AR cells + 2 uM doxorubicin) is 7.48% (inactive). The inhibition in test [4] was -4.93% (inactive); in test [5] it was 1.43% (inactive).
As to `c1ccc(CCc2nn3c(Cn4cnc5ccccc54)nnc3s2)cc1`, the viability in test [1] is 75.8% (inactive); in test [2], 81.8% (inactive); in test [3] (setting [6]), 85.4%; in test [3] (setting [7]), 81.8%. Besides, the differential viability (reversal) in test [3] (H69AR cells + 2 uM doxorubicin) is -3.56% (inactive). Besides, the inhibition in test [4] is -1.18% (inactive); in test [5] it was 11.4% (inactive).
Turning to `CCOC(=O)C1CCCn2c1nc1sc3c(c1c2=O)CCCC3` (stereo not drawn), the viability was 86.1% (inactive) in test [1], 89.1% (inactive) in test [2], 98.3% in test [3] (setting [6]) and 89.1% in test [3] (setting [7]). The differential viability (reversal) in test [3] (H69AR cells + 2 uM doxorubicin) was -9.13% (inactive). In addition, the inhibition in test [4] was 0.27% (inactive); in test [5], -4.6% (inactive).
For the compound `CCOC(=O)c1cc(-c2ccc(N)cc2)sc1N`, the viability was 92.5% (inactive) in test [1], 93.4% (inactive) in test [2], 84.9% in test [3] (setting [6]) and 93.4% in test [3] (setting [7]). The differential viability (reversal) in test [3] (H69AR cells + 2 uM doxorubicin) is 8.46% (inactive). The inhibition in test [4] was -5.07% (inactive); in test [5], -0.95% (inactive).
For `COc1nc(OC)nc(N2CCC(NC(=O)C(Cc3ccc(C(C)C)cc3)NC(C)=O)CC2)n1` (stereo not drawn), the viability in test [1] was 110% (inactive); in test [2] it was 64.4% (inactive); in test [3] (setting [6]) it was 68%; in test [3] (setting [7]) it was 64.4%. Besides, in test [3] (H69AR cells + 2 uM doxorubicin), the differential viability (reversal) is -3.67% (inactive). Also, the inhibition in test [4] is -7.5% (inactive); in test [5], 1.59% (inactive).
As to `COc1cccc(Nc2nc(=O)[nH]nc2C)c1`, the viability is 75.7% (inactive) in test [1], 87.3% (inactive) in test [2], 76.4% in test [3] (setting [6]) and 87.3% in test [3] (setting [7]). The differential viability (reversal) in test [3] (H69AR cells + 2 uM doxorubicin) is 10.9% (inactive). The inhibition in test [4] was -2.08% (inactive); in test [5], 8.57% (inactive).
Consider `O=C(C1CC2CCC1C2)N1CCN(Cc2ccc3c(c2)OCO3)CC1` (stereo not drawn), for which the viability in test [1] is 103% (inactive); in test [2], 99.2% (inactive); in test [3] (setting [6]), 85.3%; in test [3] (setting [7]), 99.2%. Further, the differential viability (reversal) in test [3] (H69AR cells + 2 uM doxorubicin) was 13.9% (inactive). Moreover, the values for the inhibition in test [4] and in test [5] were -4.68% (inactive) and 3.33% (inactive), respectively.
`O=C(O)c1cnn2c1NC(c1ccc(F)cc1)CC2C(F)(F)F` (stereo not drawn): the viability is 90.8% (inactive) in test [1], 97.6% (inactive) in test [2], 88.3% in test [3] (setting [6]) and 97.6% in test [3] (setting [7]). Further, the differential viability (reversal) in test [3] (H69AR cells + 2 uM doxorubicin) is 9.29% (inactive). Moreover, the figures for the inhibition in test [4] and in test [5] were -6.32% (inactive) and 4.92% (inactive), respectively.
Regarding `COC(=O)c1ccccc1NC(=O)N1CCCC1`, the viability was 108% (inactive) in test [1], 103% (inactive) in test [2], 90.1% in test [3] (setting [6]) and 103% in test [3] (setting [7]). Besides, the differential viability (reversal) in test [3] (H69AR cells + 2 uM doxorubicin) was 13.2% (inactive). Also, the inhibition in test [4] is -3.2% (inactive); in test [5] it was -5.56% (inactive).
On to `Cc1ccc(S(=O)(=O)N2CCCC2C(=O)OCc2ccco2)cc1` (stereo not drawn), for which the viability was 96% (inactive) in test [1], 77.2% (inactive) in test [2], 76.8% in test [3] (setting [6]) and 77.2% in test [3] (setting [7]). In addition, the differential viability (reversal) in test [3] (H69AR cells + 2 uM doxorubicin) was 0.425% (inactive). Also, the values for the inhibition in test [4] and in test [5] were -6.58% (inactive) and -7.62% (inactive), respectively.
Turning to `C=CCn1c(SCc2cc(=O)n3ccsc3n2)nnc1C1CCCCC1`, the viability in test [1] was 93.1% (inactive); in test [2] it was 96.7% (inactive); in test [3] (setting [6]) it was 79.1%; in test [3] (setting [7]), 96.7%. Further, the differential viability (reversal) in test [3] (H69AR cells + 2 uM doxorubicin) is 17.5% (inactive). Besides, the figures for the inhibition in test [4] and in test [5] were -5.19% (inactive) and -0.16% (inactive), respectively.
As for `CC(NC(=O)OCc1ccccc1)C(=O)N1CC(O)CC1C(=O)O` (stereo not drawn), the viability is 82.5% (inactive) in test [1], 98.5% (inactive) in test [2], 81% in test [3] (setting [6]) and 98.5% in test [3] (setting [7]). Also, the differential viability (reversal) in test [3] (H69AR cells + 2 uM doxorubicin) was 17.6% (inactive). Besides, the inhibition in test [4] is -0.39% (inactive); in test [5], -1.59% (inactive).
